In general, IC50 refers to the point on the concentration scale where inhibition reaches its midpoint. High values mean lower potency, low ones higher potency. One may read the ED50 as the dose at which the effect has come halfway, by size or by number of responders. Higher therefore signals a need for a large dose.

Experiment [1] concerns the target Dipeptidyl peptidase 4 (Rattus norvegicus, UniProt P14740). Briefly: Inhibitory concentration against rat dipeptidyl peptidase IV. An outline of the steps:
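Rat plasma (20 µL) as enzyme source, incubated 1 h at room temperature, pH 7.8, with Ala-Pro-AFC (40 µM) ± inhibitor dissolved in DMSO (5% final in assay). Released AFC read by fluorescence (ex 360 nm, em 485 nm). IC50 obtained by curve analysis.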

Experiment [2] deals with Dipeptidyl peptidase 4 (Sus scrofa, UniProt P22411). Briefly: Inhibitory concentration against dipeptidyl peptidase IV of porcine kidney. It is filed as functional, tissue-based. The essentials:
(§1)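 DP-IV activity from Caco-2 cells or porcine kidney, measured as AFC fluorescence (ex 360 nm, em 485 nm) liberated from Ala-Pro-AFC with or without inhibitor. Compounds in DMSO, 5% in assay mixture. IC50 obtained by curve analysis.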

Experiment [3] deals with Dipeptidyl peptidase 4 (Mus musculus) (UniProt P28843). Briefly: Effective dose for inhibition of dipeptidyl peptidase IV in mice after 1 hr subcutaneous administration. The experiment is classed as functional, organism-based.
Experiment [4] has as its target Dipeptidyl peptidase 4 (Homo sapiens, UniProt P27487). Briefly: Inhibitory concentration against dipeptidyl peptidase IV in Caco-2 cell assay. It is filed as functional, cell-based. An outline of the steps:
as §1

Sequence of Dipeptidyl peptidase 4 (Sus scrofa, UniProt P22411) (P22411 whole entry): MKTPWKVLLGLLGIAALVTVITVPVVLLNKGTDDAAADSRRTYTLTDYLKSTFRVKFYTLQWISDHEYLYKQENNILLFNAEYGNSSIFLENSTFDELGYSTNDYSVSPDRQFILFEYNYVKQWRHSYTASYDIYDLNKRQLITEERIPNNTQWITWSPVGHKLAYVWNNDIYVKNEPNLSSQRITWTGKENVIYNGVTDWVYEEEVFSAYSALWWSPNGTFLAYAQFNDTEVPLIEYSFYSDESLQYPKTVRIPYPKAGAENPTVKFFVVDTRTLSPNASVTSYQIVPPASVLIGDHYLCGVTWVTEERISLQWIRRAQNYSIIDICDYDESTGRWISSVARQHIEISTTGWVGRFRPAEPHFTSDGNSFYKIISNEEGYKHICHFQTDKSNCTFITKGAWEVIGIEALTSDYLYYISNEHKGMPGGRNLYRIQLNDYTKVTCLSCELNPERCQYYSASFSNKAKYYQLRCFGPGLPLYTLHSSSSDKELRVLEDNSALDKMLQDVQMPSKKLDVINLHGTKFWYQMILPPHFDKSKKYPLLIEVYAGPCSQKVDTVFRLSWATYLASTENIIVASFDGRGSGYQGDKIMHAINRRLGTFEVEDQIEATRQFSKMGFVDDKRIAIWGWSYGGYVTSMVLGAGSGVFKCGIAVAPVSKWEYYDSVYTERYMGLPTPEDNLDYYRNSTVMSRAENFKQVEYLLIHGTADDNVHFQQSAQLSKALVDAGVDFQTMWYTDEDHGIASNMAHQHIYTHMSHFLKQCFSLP
Sequence of Dipeptidyl peptidase 4 (Rattus norvegicus, UniProt P14740) (P14740 whole entry): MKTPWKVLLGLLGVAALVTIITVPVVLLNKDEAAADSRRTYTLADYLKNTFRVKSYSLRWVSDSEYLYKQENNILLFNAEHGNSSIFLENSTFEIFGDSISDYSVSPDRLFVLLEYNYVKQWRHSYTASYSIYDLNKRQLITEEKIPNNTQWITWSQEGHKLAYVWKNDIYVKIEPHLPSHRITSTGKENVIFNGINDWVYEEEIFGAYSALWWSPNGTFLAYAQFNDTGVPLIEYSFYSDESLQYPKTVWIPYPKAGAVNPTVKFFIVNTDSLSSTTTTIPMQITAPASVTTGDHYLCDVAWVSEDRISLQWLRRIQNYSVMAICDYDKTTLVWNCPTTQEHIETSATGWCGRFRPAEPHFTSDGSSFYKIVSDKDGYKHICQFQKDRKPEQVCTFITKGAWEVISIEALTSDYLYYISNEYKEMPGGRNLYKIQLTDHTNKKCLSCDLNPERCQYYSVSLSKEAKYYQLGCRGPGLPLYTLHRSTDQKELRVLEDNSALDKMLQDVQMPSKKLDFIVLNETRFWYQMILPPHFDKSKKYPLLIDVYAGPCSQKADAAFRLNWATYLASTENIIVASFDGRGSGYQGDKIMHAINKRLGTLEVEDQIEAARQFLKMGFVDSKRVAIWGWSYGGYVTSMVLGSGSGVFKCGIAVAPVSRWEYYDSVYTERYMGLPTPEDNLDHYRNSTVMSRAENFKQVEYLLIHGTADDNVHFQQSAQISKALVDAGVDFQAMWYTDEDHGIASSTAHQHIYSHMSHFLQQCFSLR
Sequence of Dipeptidyl peptidase 4 (Mus musculus) (P28843 whole entry, looked up): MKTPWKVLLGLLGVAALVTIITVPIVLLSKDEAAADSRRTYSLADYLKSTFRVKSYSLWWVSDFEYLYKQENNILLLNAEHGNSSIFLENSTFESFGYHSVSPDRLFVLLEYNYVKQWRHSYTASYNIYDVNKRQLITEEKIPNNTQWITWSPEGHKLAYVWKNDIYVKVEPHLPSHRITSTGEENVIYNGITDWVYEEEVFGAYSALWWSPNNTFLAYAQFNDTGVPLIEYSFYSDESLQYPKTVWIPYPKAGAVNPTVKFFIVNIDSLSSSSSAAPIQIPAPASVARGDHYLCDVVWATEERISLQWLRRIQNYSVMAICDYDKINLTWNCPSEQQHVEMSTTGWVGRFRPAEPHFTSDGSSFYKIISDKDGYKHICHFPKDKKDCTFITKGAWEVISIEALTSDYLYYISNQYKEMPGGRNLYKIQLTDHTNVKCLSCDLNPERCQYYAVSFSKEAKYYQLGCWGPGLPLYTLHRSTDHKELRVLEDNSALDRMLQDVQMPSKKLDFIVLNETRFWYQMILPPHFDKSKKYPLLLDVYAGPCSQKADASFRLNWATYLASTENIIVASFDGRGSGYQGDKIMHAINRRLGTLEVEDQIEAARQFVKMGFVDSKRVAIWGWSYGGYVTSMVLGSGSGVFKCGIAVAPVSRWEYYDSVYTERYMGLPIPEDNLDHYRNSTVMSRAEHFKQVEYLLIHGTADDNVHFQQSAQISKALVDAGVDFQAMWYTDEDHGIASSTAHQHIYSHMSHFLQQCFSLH
Sequence of Dipeptidyl peptidase 4 (Homo sapiens, UniProt P27487) (P27487 whole entry): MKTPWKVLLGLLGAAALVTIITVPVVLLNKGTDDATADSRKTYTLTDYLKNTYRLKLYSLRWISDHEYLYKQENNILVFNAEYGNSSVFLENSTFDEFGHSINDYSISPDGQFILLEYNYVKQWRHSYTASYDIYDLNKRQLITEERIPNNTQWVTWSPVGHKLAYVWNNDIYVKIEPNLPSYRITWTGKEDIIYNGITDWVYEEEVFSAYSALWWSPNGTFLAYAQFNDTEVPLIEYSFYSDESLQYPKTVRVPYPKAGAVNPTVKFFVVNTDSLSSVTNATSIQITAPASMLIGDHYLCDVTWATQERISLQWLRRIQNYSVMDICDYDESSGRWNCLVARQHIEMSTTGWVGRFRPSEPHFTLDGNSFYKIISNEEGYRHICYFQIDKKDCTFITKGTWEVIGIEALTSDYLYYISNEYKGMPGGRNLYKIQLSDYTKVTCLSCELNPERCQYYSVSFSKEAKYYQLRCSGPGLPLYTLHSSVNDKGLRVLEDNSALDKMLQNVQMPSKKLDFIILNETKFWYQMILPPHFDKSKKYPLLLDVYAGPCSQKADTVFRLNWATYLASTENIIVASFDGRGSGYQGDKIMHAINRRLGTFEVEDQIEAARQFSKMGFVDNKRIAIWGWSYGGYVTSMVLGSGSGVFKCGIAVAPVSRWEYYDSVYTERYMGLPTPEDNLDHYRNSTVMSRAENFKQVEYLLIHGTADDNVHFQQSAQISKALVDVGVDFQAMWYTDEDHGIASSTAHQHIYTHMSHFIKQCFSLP

Regarding `N#CC1CC=NN1C(=O)CNC1C2CC3CC(C2)CC1C3` (stereo not drawn), on Dipeptidyl peptidase 4 [1], the IC50 came out at 3.2 µM. The compound `C[C@@H](N)C(=O)N1N=CCC1C#N` (stereo partly drawn) displayed an IC50 against Dipeptidyl peptidase 4 [1] of 1.2 µM. Same read-out and setting: with `N#CC1CC=NN1C(=O)CNC12CC3CC(CC(C3)C1)C2` (stereo not drawn) the figure was 1.5 µM. Still for that read-out and setting: under `CC(C)(C)NCC(=O)N1N=CCC1C#N` (stereo in doubt; 5a) stands 24.4 µM. Consider `CC(C)[C@@H](N)C(=O)N1N=CCC1C#N` (stereo partly drawn), for which the half-inhibitory concentration (IC50) on Dipeptidyl peptidase 4 [1] amounted to 1.9 µM. As for `CC(C)C[C@H](N)C(=O)N1N=CCC1C#N` (stereo partly drawn), it took 4.3 µM to reach half-maximal inhibition against Dipeptidyl peptidase 4 [1] (IC50).

On to `N#Cc1ccc(NCCNCC(=O)N2N=CC[C@H]2C#N)nc1`, for which the IC50 was 0.36 µM on Dipeptidyl peptidase 4 [1] and 0.44 µM on Dipeptidyl peptidase 4 [2].

Regarding `N#CC1CC=NN1C(=O)[C@H](CCCCN)NC(=O)OCc1ccccc1` (stereo partly drawn), at Dipeptidyl peptidase 4 [1], the IC50 was found to be 0.66 µM. The same measure, in the same setting: under `N#CC1CC=NN1C(=O)CNC1CC2CCC1C2` (stereo not drawn) stands 2.1 µM; under `N#CC1CC=NN1C(=O)CNC1CCCCCCC1` (stereo not drawn), 2.6 µM.

As to `N#Cc1ccc(NCCNCC(=O)N2N=CCC2C#N)nc1` (stereo not drawn), the results for the IC50 at Dipeptidyl peptidase 4 [1] and at Dipeptidyl peptidase 4 [2] were 0.8 µM and 0.96 µM, respectively. The compound further had a 50% effective dose (ED50) in experiment [3] of 4.1 mg/kg. `N#Cc1ccc(NCCNCC(=O)N2NCC[C@H]2C#N)nc1` gave an IC50 against Dipeptidyl peptidase 4 [1] of 0.06 µM. For `N#Cc1ccc(NCCNCC(=O)N2N=CC[C@@H]2C#N)nc1`, the IC50 against Dipeptidyl peptidase 4 [1] was found to be 5.2 µM; at Dipeptidyl peptidase 4 [2] it was 6.82 µM.

With `N#CC1CC=NN1C(=O)CNC1CCC(Nc2ccc([N+](=O)[O-])cn2)CC1` (stereo not drawn), at Dipeptidyl peptidase 4 [1], half-maximal inhibition (IC50) required 1.2 µM. Regarding `N#CC1CC=NN1C(=O)CNC12CC3CC(CC(O)(C3)C1)C2` (stereo not drawn), at Dipeptidyl peptidase 4 [1], the IC50 was 6.4 µM.

At Dipeptidyl peptidase 4 [1], `N#CC1CC=NN1C(=O)CNC1CCC(NC(=O)c2ccccc2)CC1` (stereo not drawn) came in with an IC50 of 4.4 µM. As to `N#CC1CC=NN1C(=O)CNCCNc1ccc([N+](=O)[O-])cn1` (stereo not drawn), inhibition against Dipeptidyl peptidase 4 [1] was half-maximal at 1.2 µM (IC50). Regarding `CCC(C)[C@@H](N)C(=O)N1N=CCC1C#N` (stereo partly drawn), the values for the half-inhibitory concentration (IC50) against Dipeptidyl peptidase 4 [1], against Dipeptidyl peptidase 4 [2] and on Dipeptidyl peptidase 4 [4] were 0.22 µM, 0.08 µM and 0.13 µM, respectively. The compound further had an ED50 in experiment [3] of 16.1 mg/kg. Regarding `N#CC1CC=NN1C(=O)CNC1CCCCC1` (stereo in doubt; 1g), inhibition on Dipeptidyl peptidase 4 [1] was half-maximal at 2.3 µM (IC50). As for `N#CC1CC=NN1C(=O)CNC1CCCCC1` (stereo in doubt; 5c), at Dipeptidyl peptidase 4 [1], the midpoint of inhibition, the IC50, lay at 2.8 µM.

At Dipeptidyl peptidase 4 [1], `N#CC1CC=NN1C(=O)CNC1CCCC1` (stereo not drawn) registered an IC50 of 1.3 µM.

The values are drawn from ChEMBL document CHEMBL1137181, “Synthesis and DP-IV inhibition of cyano-pyrazoline derivatives as potent anti-diabetic agents” (Bioorg Med Chem Lett, 2004).
